Experimental data from ChEMBL document CHEMBL4673386, “The Bicyclic Form of galacto-Noeurostegine Is a Potent Inhibitor of β-Galactocerebrosidase” (ACS Med Chem Lett, 2021).

Key:
[1] = target: T1, Galactocerebrosidase (Mus musculus) (UniProt P54818); experiment: Stabilization of mouse N-terminal His6-tagged GALC expressed in HEK293T cells assessed as change in melting temperature at pH 5.6 by differential scanning fluorimetry; format: cell-based
T1 sequence (whole entry): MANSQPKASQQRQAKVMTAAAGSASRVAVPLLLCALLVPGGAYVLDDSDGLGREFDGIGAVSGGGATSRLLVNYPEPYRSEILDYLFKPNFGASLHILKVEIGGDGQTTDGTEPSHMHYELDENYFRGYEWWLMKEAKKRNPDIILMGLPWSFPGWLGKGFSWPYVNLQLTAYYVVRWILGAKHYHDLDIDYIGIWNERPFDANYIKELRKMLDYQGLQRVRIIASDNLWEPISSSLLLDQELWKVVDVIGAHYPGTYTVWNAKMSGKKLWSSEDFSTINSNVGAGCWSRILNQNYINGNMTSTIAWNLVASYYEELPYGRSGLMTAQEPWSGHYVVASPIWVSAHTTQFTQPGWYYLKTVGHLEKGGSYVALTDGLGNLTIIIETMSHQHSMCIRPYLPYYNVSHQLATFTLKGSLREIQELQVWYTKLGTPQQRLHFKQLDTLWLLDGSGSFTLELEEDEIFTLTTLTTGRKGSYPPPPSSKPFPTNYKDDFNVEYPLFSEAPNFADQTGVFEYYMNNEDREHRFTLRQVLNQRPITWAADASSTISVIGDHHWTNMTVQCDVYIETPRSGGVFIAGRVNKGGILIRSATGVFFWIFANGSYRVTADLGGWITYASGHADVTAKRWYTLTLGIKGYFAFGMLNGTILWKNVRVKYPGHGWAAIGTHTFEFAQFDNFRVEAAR
Outline: (§1)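 GALC thermal melt curves recorded with and without ligand at 0.5 mM, at pH values from 4.6 to 7.4. Tm is read from each curve, and ΔTm is taken against GALC alone at the same pH. Runs were done in triplicate.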

[2] = Inhibition of Aspergillus oryzae beta-galactosidase using […] as substrate preincubated for 30 mins followed by substrate addition by UV-vis spectrophotometry analysis
Galactocerebrosidase = target: T2, Galactocerebrosidase (Mus musculus, UniProt P54818); experiment: Inhibition of mouse N-terminal His6-tagged GALC expressed in HEK293T cells using p-nitrophenyl-beta-D-galactopyranoside as substrate
T2 sequence (P54818 whole entry): T1 sequence (whole entry)

[3] = target: T1, Galactocerebrosidase (Mus musculus); experiment: Stabilization of mouse N-terminal His6-tagged GALC expressed in HEK293T cells assessed as melting temperature at 0.5 mM at pH 4.6 by differential scanning fluorimetry (reference value: 62.2 degreeC); format: cell-based; outline: as §1
[4] = target: T1, Galactocerebrosidase (Mus musculus); experiment: Stabilization of mouse N-terminal His6-tagged GALC expressed in HEK293T cells assessed as change in melting temperature at pH 4.6 by differential scanning fluorimetry; format: cell-based; outline: as §1
[5] = target: T1, Galactocerebrosidase (Mus musculus); experiment: Stabilization of mouse N-terminal His6-tagged GALC expressed in HEK293T cells assessed as melting temperature at 0.5 mM at pH 7.4 by differential scanning fluorimetry (reference value: 53.4 degreeC); format: cell-based; outline: as §1
[6] = Inhibition of Escherichia coli beta-galactosidase using […] as substrate preincubated for 30 mins followed by substrate addition by UV-vis spectrophotometry analysis
[7] = Inhibition of green coffee beans beta-galactosidase using […] as substrate preincubated for 30 mins followed by substrate addition by UV-vis spectrophotometry analysis; set-up: species or system Coffea arabica
[8] = target: T1, Galactocerebrosidase (Mus musculus); experiment: Stabilization of mouse N-terminal His6-tagged GALC expressed in HEK293T cells assessed as melting temperature at 0.5 mM at pH 5.6 by differential scanning fluorimetry (reference value: 62.8 degreeC); format: cell-based; outline: as §1
[9] = target: T1, Galactocerebrosidase (Mus musculus); experiment: Stabilization of mouse N-terminal His6-tagged GALC expressed in HEK293T cells assessed as melting temperature at 0.5 mM at pH 6.6 by differential scanning fluorimetry (reference value: 59.6 degreeC); format: cell-based; outline: as §1
[10] = target: T1, Galactocerebrosidase (Mus musculus); experiment: Stabilization of mouse N-terminal His6-tagged GALC expressed in HEK293T cells assessed as change in melting temperature at pH 6.6 by differential scanning fluorimetry; format: cell-based; outline: as §1
[11] = target: T1, Galactocerebrosidase (Mus musculus); experiment: Stabilization of mouse N-terminal His6-tagged GALC expressed in HEK293T cells assessed as change in melting temperature at pH 7.4 by differential scanning fluorimetry; format: cell-based; outline: as §1

Row | Compound | ΔTm [1] [°C] | Ki [2] [nM] | Ki (Galactocerebrosidase) [mM] | Tm [3] [°C] | ΔTm [4] [°C] | Tm [5] [°C] | Ki [6] [mM] | Ki [7] [mM] | Tm [8] [°C] | Tm [9] [°C] | ΔTm [10] [°C] | ΔTm [11] [°C]
1 | OC[C@@H]1[C@H](O)[C@H](O)[C@]2(O)CC[C@H]1N2 | 5.2 | 31 | 0.007 | 68 | 5.8 | 54.8 | > 1 | > 1 | 68 | 65 | 5.4 | 1.4
2 | OC[C@@H]1[C@H](O)[C@H](O)[C@@H]2CC[C@H]1N2 |  | 130 | 2.3 |  |  |  | > 1 | > 1 |  |  |  | 
